In the library only some 0.64% were active in any assay of this set; here they are far more common.
TNF death inh – blocks TNF-alpha induced death of Jurkat FADD-/- cells; Jurkat FADD-/- TNF necroptosis rescue, ATP luminescence, 24 h; 0 = TNF only, 100 = no-TNF cells; AID 463075; activation (protection from cell death), % at 10 µM; actives 0.068% (n = 220,000);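 active = activation, meaning protection from cell death, of at least 50% relative to plate controls; inactive = activation below 50%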;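 also: necroptosis triggered by 40 ng/mL TNF-alpha added together with compound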
sdo1 growth – restores growth of sdo1-depleted yeast; actives 0.21% (n = 140,000); AID 817; S. cerevisiae sdo1-depleted JHY4D growth rescue, OD600 30 h; active compounds read high; pdr5 snq2 efflux-pump mutant strain; z-score at 10 µM;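 active = z-score above 3 at both the 24 hr and the 30 hr optical density reads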;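 also: z-score against mean and SD of all compound wells on the same plate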
Rad51 HR inh – Rad51 (human) homologous recombination inhibition; actives 0.085% (n = 200,000); Q06609; AID 1385; inhibition, % at 10 µM; hRad51 DNA strand exchange, fluorescence dequenching;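 active = inhibition above 40% at the single screening dose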;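 also: 0% = DMSO control wells and 100% = blanks with heterologous ssDNA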
Target sequence (Q06609 whole entry, looked up): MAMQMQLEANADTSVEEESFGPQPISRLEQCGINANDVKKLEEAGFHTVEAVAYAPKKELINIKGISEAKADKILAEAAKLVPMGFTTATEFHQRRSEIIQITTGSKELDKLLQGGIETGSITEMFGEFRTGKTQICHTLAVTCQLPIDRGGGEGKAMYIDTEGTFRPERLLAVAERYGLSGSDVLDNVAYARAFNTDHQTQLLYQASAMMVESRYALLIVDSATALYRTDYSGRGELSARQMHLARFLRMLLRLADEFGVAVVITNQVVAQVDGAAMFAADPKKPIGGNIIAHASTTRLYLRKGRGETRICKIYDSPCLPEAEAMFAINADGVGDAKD
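Test system – preformed human Rad51 ssDNA filaments · Reagent – Donor/quencher-labelled 47-bp dsDNA substrate · Incubation – 37 °C 15-min filament assembly, 30-min compound preincubation, 15-min exchange · Signal – FRET fluorescence dequenching, excitation 485 nm, emission 520 nm · Read-out – percent inhibition from fluorescence, normalised to plate control and blank means · Benchmarks – plate control and blank wells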
zVAD death inh – blocks zVAD induced death of L929 cells; L929 zVAD necroptosis rescue, ATP luminescence, 24 h; with zVAD 60 µM; viability rescue, % at 10 µM; actives 0.38% (n = 220,000); AID 1377;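 active = activation, scaled between plate controls, above about 75%, limit read from the data; inactive = activation under that limit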;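 also: 0% = zVAD with DMSO and 100% = DMSO alone without zVAD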
SDO1 rescue DR – SDO1-depleted yeast growth rescue confirmation; S. cerevisiae JHY4D (SDO1-depleted) growth rescue, OD600, 30 h; active compounds read high; efflux-deficient strain, SNQ2 and PDR5 mutated; OD recovery (no concentration beside the values); AID 949; actives 44% (n = 440); shares compounds with sdo1 growth;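 active = yeast growth recovered at 30 hours, either rising with dose fitted slope above 0.001 or with average optical density gain above 0.07, some results past the limit were not filed as active; inactive = growth falling with dose or no effect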;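 also: gain in OD600 from 0 h to 30 h averaged across all seven doses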
Numbers without * were called inactive; . = no result shown.

SMILES	TNF death inh	sdo1 growth	Rad51 HR inh	zVAD death inh	SDO1 rescue DR
COc1cccc(NC(=O)N2CCCC2)c1	0	.	43*	0	.
O=C(Cc1ccccc1)Nc1c[nH]c(=O)[nH]c1=O	2	-0.15	-2	0	.
COc1ccc(N/N=C(\C#N)C(N)=O)cc1	2	-1.6	1	1	.
CCN(CC)S(=O)(=O)c1ccc(-c2nnc(SCC(=O)Nc3ccc(OC)c(OC)c3)o2)cc1	1	2.8	0	0	0.064
COc1cc(C(=O)NNC(=S)Nc2ccc(S(N)(=O)=O)cc2)cc(OC)c1OC	0	.	-7	0	.
COc1ccc(NC(=O)c2cc(-c3ccc(OC)c(OC)c3)on2)cc1OC	-2	1.8	.	0	0.068
O=C(CSc1nc2ccc(Nc3nc(N4CCOCC4)nc(N4CCOCC4)n3)cc2s1)N1CCOCC1	3	-0.45	1	3	.
Cc1cc(C(=O)N/N=C/c2ccc[nH]2)no1	2	2.1	.	0	.
CN1CCN(C2=C(Cl)C(=O)N(Cc3ccccc3)C2=O)CC1	-1	-0.94	52*	0	.
Cc1ccc(CNC(=O)CSc2nc3c(sc4ccccc43)c(=O)n2CCCN2CCCC2)cc1	-8	.	43*	2	.
Cc1[nH]c2ccccc2c1/C=N/Nc1nncn1N	-1	.	26	4	.
Cc1ccc(-c2nc(-c3ccccn3)sc2CC(=O)O)cc1	1	.	47*	0	.
COCCNC(=O)NC(=O)CSc1nc(C)c(C)c(C)n1	1	.	7	0	.
COc1ccccc1/C=C/C(=O)NCC(=O)N1CCC(N(C)C2CCCC2)CC1	1	.	6	1	.
COc1ccc(C(=O)NC(=S)N2CCN(C)CC2)cc1Br	-1	.	22	0	.
CCOC(=O)C(=NCC1CCCO1)NNc1ccccc1Cl (stereo not drawn)	5	.	44*	-1	.
Cc1nc2ncnn2c(C)c1CCC(=O)N1CCOCC1	-1	5.1*	4	0	0.098*
Cc1nn(Cc2ccc(Br)cc2)c(C)c1NC(=O)c1nn(C)cc1Cl	-1	15*	0	0	0.05
O=C(NCc1cccs1)c1nc(-c2cccs2)no1	-1	.	41*	0	.
CCN(CC)S(=O)(=O)c1cc(C(=O)Nc2cccnc2)ccc1Cl	2	3.3*	0	0	0.093*
O=C(CN1CCN(c2ncccn2)CC1)NCCC1=CCCCC1	0	-0.56	7	0	.
O=c1c2cnn(-c3ccccc3)c2ncn1Cc1ccccc1F	1	9.5*	5	0	0.039
Cc1ccc(CC(=O)Nc2ncc([N+](=O)[O-])s2)cc1	77*	.	-50	2	.
CCOC(=O)CN1C(=O)N[C@@H](CCc2ccccc2)[C@@H](C(=O)OC)[C@H]1C	.	.	53*	.	.
Cc1n[nH]c(C)c1S(=O)(=O)N1CCCC(C(=O)Nc2ccc3c(c2)OCCO3)C1 (stereo not drawn)	-4	2.1	.	0	0.094*
SMILES	TNF death inh	sdo1 growth	Rad51 HR inh	zVAD death inh	SDO1 rescue DR
CCC(=O)Nc1nc2ccc([N+](=O)[O-])cc2s1	-11	.	11	74	.
Cc1sc(NC(=O)CCC(=O)O)c(C(N)=O)c1-c1ccccc1	1	0.7	.	0	.
Cc1ccc(-c2cc(C(=O)N/N=C/c3cccnc3)n[nH]2)o1	0	-0.13	.	2	.
Cc1nnc(NC(=O)CSc2ncnc3c2cnn3-c2ccccc2C)s1	4	1.5	-2	0	0.042
C[C@H]1CCC[C@]2(O[C@H](CCO)C[C@@H](O)[C@@H]2O)O1	.	.	-11	.	.
COc1ccc(N2CCN(S(=O)(=O)c3cccc4cccnc34)CC2)cc1	0	-0.27	-1	1	.
O=S(=O)(c1ccc(-c2ccon2)s1)N1CCN(c2ccccn2)CC1	0	.	.	-1	.
CCN(CC)S(=O)(=O)c1cc(C(=O)Nc2ccncc2)ccc1Cl	-13	0.77	-6	0	.
CCn1cc(Br)c(C(=O)Nc2nccs2)n1	0	.	4	7	.
CCOC(=O)c1c(NC(=S)Nc2ccc(C)cc2)sc2c1CCC2	-1	2.7	6	0	0.088*
COCCN(C(=O)CNC(=O)c1ccco1)C(C(=O)NC1CCCC1)c1cccs1 (stereo not drawn)	-3	1.4	0	-1	.
Cc1cc(C)cc(C(=O)NN2CCOCC2)c1	1	0.03	4	1	.
Cc1nc2ncnn2c(C)c1CCC(=O)N1CCCCC1	1	0.32	-2	0	.
CCOc1ccc2nc(NC(=O)C(NS(=O)(=O)c3cccs3)C(C)C)sc2c1 (stereo not drawn)	-2	-1.2	2	1	.
Cc1cccc(NC(=O)C2CCN(S(=O)(=O)c3cccc4nsnc34)CC2)n1	0	0.04	.	1	.
COC(=O)c1ccc(/C=N/OCC(=O)NC2CCCCCCC2)cc1	0	-0.69	1	78*	.
Cn1c(=O)c(C(=O)CN2CC(=O)Nc3ccccc32)c(N)n(Cc2ccccc2)c1=O	0	.	-4	-1	.
CCOC(=O)Cc1csc(SCc2nc3ccccc3c(=O)[nH]2)n1	0	-0.1	3	1	.
Cc1c(C(=O)N/N=C/c2cccnc2)sc(=S)n1C	0	-0.58	6	2	.
CC(C)NC(=O)CSCc1cccc(Br)c1	1	5.2*	-10	0	0.064
O=c1[nH][nH]cc1C=Nc1ccccc1Cl	0	.	-1	2	.
COc1ccc(CNC(=O)c2cc(-c3ccc(OC)c(OC)c3)on2)cc1	-2	8.7*	-5	0	0.047
COC(C/C=C\[C@H](O)[C@@H](C)OCc1ccccc1)OC	.	.	-5	.	.
CC1CCCC(CC(=O)O)(CC(=O)O)C1 (stereo not drawn)	1	.	-1	0	.
CCC(=O)NC1(C(F)(F)F)C(=O)Nc2c1c(=O)[nH]c(=O)n2Cc1ccco1 (stereo not drawn)	0	15*	0	0	0.077
COCC(=O)Nc1c(C(=O)Nc2cccc(OC)c2)oc2ccccc12	-4	-0.62	-3	0	.
N#CCC(=O)NNC(=S)Nc1ccccc1C(F)(F)F	-4	.	41*	0	.

Screens deposited in PubChem BioAssay by several laboratories.
